In brackets after ≈: the same amount, converted by molar mass.
How the values were obtained:
Cryptococcus neoformans [1] = test: Antifungal activity against Cryptococcus neoformans isolate T1444 after 48 hrs by micro broth dilution method; assay type: functional; conditions: isolate T1444, 48 h
In short: (§1)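 CLSI M27-A broth microdilution. Fungi at 10^6 cells/mL were grown in fresh BHI medium with samples at 1 pg/mL to 1 mg/mL, at 37 °C for 48 h. Growth was read daily by visible turbidity. MIC was the lowest concentration preventing growth. Inhibition was confirmed with resazurin (5 mg/100 mL PBS, pH 7.2) after a further 3 h at 37 °C. Amphotericin B was the positive control.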

Candida albicans = test: Antimicrobial activity against Candida albicans ATCC 10231 after 48 hrs by microbroth dilution method; assay type: functional; conditions: ATCC 10231, 48 h; in short: as §1
Candida parapsilosis [2] = test: Antifungal activity against Candida parapsilosis ATCC 22019 after 24 hrs by micro broth dilution method; assay type: functional; conditions: Lodderomyces parapsilosis, ATCC 22019, 24 h
Cryptococcus neoformans [3] = test: Antifungal activity against Cryptococcus neoformans ATCC 24067 after 48 hrs by micro broth dilution method; assay type: functional; conditions: ATCC 24067, 48 h; in short: as §1
Candida parapsilosis [4] = test: Antifungal activity against Candida parapsilosis ATCC 22019 after 48 hrs by micro broth dilution method; conditions: Lodderomyces parapsilosis, ATCC 22019, 48 h
Erythrocyte = test: Hemolytic activity in human RBC at MIC after 1 hr by spectrophotometric method; assay type: ADME, cell-based
In short: (§2)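 Sample solutions (2000 to 15.6 μg/mL before mixing) were incubated with a 4% human O+ erythrocyte suspension in PBS (1:4 by volume) for 1 h at 37 °C. PBS was then added, and lysis was read at 590 nm. PBS served as the negative control and water as the positive control.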

Cryptococcus neoformans [5] = test: Antifungal activity against Cryptococcus neoformans isolate T1444 assessed as FIC index after 48 hrs in presence of amphotericin B by micro broth dilution method; assay type: functional
In short: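 Checkerboard dose matrix in microplates. Sample and amphotericin B were each used below their single-agent MICs. Inoculum was 10^3 cells/mL, incubated at room temperature for 48 h. Growth was read visually and confirmed with resazurin. FIC for each agent is the MIC in combination divided by the MIC alone, and FICindex is the sum of the two FICs. Synergy is <0.5, additive is >0.5 to ≤1, and antagonism is >4.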

[6] = Hemolytic activity in human RBC after 1 hr by spectrophotometric method; assay type: ADME, cell-based, Erythrocyte; conditions: human red blood cells (erythrocytes); in short: as §2

Row | Structure (SMILES) | MIC (Cryptococcus neoformans [1]) | MIC (Candida albicans) | MIC (Candida parapsilosis [2]) | MIC (Cryptococcus neoformans [3]) | MIC (Candida parapsilosis [4]) | Activity (Erythrocyte) | fractional inhibitory concentration index (FICI) (Cryptococcus neoformans [5]) | HC50 at 1 h [6]
1 | C[C@@H]1O[C@@H](O[C@@H]2[C@@H](O)[C@H](OCCc3ccc(O)c(O)c3)O[C@H](CO)[C@H]2OC(=O)/C=C/c2ccc(O)cc2)[C@H](O)[C@H](OC(=O)/C=C/c2ccc(O)c(O)c2)[C@H]1O | 125 µg/mL (≈ 162 µM) | > 125 µg/mL | > 125 µg/mL | – | – | – | – | –
2 | C[C@@H]1[C@H](O)[C@@H](C)/C=C/C=C/C=C/C=C/C=C/C=C/C=C/[C@H](O[C@@H]2O[C@H](C)[C@@H](O)[C@H](N)[C@@H]2O)C[C@@H]2O[C@](O)(C[C@@H](O)C[C@@H](O)[C@H](O)CC[C@@H](O)C[C@@H](O)CC(=O)O[C@H]1C)C[C@H](O)[C@H]2C(=O)O [AMPHOTERICIN B] | 0.125 µg/mL (≈ 0.135 µM) | 0.25 µg/mL (≈ 0.271 µM) | – | 0.125 µg/mL (≈ 0.135 µM) | 0.125 µg/mL (≈ 0.135 µM) | – | – | –
3 | COc1ccc(-c2cc(=O)c3c(O)cc(O[C@@H]4O[C@H](CO[C@@H]5O[C@@H](C)[C@H](O)[C@@H](O)[C@H]5O)[C@@H](O)[C@H](O)[C@H]4O)cc3o2)cc1 [ACACIIN] | 125 µg/mL (≈ 211 µM) | > 125 µg/mL | – | – | > 125 µg/mL | – | – | –
4 | C[C@@H]1O[C@@H](O[C@@H]2[C@@H](O)[C@H](OCCc3ccc(O)c(O)c3)O[C@H](CO)[C@H]2OC(=O)/C=C/c2ccc(O)c(O)c2)[C@H](O)[C@H](O)[C@H]1OC(=O)/C=C/c1ccc(O)c(O)c1 | 15.6 µg/mL (≈ 19.8 µM) | > 125 µg/mL | – | – | 125 µg/mL (≈ 159 µM) | – | – | –

More lines, main results first:

Row | MIC (Cryptococcus neoformans [1]) | MIC (Candida albicans) | MIC (Candida parapsilosis [2]) | MIC (Cryptococcus neoformans [3]) | MIC (Candida parapsilosis [4]) | Structure (SMILES) | Activity (Erythrocyte) | fractional inhibitory concentration index (FICI) (Cryptococcus neoformans [5]) | HC50 at 1 h [6]
5 | 31.2 µg/mL (≈ 50 µM) | > 125 µg/mL | – | 31.2 µg/mL (≈ 50 µM) | > 125 µg/mL | C[C@@H]1O[C@@H](OC[C@H]2O[C@@H](OCCc3ccc(O)c(O)c3)[C@H](O)[C@@H](O)[C@@H]2OC(=O)/C=C/c2ccc(O)c(O)c2)[C@H](O)[C@H](O)[C@H]1O [FORSYTHIASIDE] | Non-Toxic | 0.5 | 1000 µg/mL
6 | > 125 µg/mL | – | – | – | – | C[C@@H]1O[C@@H](O[C@@H]2[C@@H](O)[C@H](OCCc3ccc(O)c(O)c3)O[C@H](COC(=O)/C=C/c3ccc(O)c(O)c3)[C@H]2O)[C@H](O)[C@H](O)[C@H]1O [ISOACTEOSIDE] | – | – | –
7 | 62.5 µg/mL (≈ 81.1 µM) | > 125 µg/mL | – | – | > 125 µg/mL | C[C@@H]1O[C@@H](OC[C@H]2O[C@@H](OCCc3ccc(O)c(O)c3)[C@H](O)[C@@H](O[C@@H]3O[C@@H](C)[C@H](O)[C@@H](O)[C@H]3O)[C@@H]2OC(=O)/C=C/c2ccc(O)c(O)c2)[C@H](O)[C@H](O)[C@H]1O [POLIUMOSIDE] | – | – | –
8 | 62.5 µg/mL (≈ 100 µM) | > 125 µg/mL | – | 62.5 µg/mL (≈ 100 µM) | 125 µg/mL (≈ 200 µM) | C[C@@H]1O[C@@H](O[C@@H]2[C@@H](O)[C@H](OCCc3ccc(O)c(O)c3)O[C@H](CO)[C@H]2OC(=O)/C=C/c2ccc(O)c(O)c2)[C@H](O)[C@H](O)[C@H]1O [ACETOSIDE] | Non-Toxic | 0.72 | 1000 µg/mL
